Assay results from ChEMBL document CHEMBL3091329, “Discovery of tetrahydroisoquinoline-based CXCR4 antagonists” (ACS Med Chem Lett, 2013).

Tests used:
[1] = target: T1, C-C chemokine receptor type 6 (Homo sapiens) (UniProt P51684); test: Inhibition of CCR6 (unknown origin) at 10 uM relative to control
T1 sequence (whole entry): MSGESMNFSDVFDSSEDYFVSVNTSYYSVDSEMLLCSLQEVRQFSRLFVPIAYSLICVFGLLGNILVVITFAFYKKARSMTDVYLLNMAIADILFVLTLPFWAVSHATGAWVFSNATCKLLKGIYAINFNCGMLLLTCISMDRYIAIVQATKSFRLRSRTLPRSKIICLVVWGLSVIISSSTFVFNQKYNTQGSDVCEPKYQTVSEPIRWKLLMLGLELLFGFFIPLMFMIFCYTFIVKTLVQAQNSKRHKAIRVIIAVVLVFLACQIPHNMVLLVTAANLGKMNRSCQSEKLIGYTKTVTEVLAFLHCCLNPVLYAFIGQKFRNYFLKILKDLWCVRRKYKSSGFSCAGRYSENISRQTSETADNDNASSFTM

[2] = Oral bioavailability in jugular pre-cannulated CRL Sprague-Dawley rat at 10 mg/kg; format: ADME, organism-based; settings: in vivo
Procedure, shortened: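 Oral dosing by gavage at 10 mg/kg, with an i.v. arm at 2 mg/kg. Plasma AUC was calculated for each route, and F was obtained from the dose-normalised ratio of oral to i.v. AUC.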

[3] = Intrinsic clearance in mouse liver microsomes at 1 uM incubated for 3 mins prior to NADPH addition by LC-MS/MS analysis; format: ADME, Microsome; settings: 0.05 h
[4] = target: T2, C-X-C chemokine receptor type 2 (Homo sapiens) (UniProt P25025); test: Inhibition of CXCR2 (unknown origin) at 10 uM relative to control
T2 sequence (whole entry): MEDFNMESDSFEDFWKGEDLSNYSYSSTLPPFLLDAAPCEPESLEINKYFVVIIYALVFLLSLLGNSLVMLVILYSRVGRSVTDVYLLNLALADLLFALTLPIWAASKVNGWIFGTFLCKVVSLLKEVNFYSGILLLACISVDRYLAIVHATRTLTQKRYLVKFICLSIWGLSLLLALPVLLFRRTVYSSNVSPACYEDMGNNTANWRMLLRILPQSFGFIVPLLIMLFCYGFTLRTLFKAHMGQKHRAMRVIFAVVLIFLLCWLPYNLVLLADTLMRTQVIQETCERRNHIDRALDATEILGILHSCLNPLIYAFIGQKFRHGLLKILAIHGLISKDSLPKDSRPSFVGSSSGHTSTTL

[5] = target: T3, C-C chemokine receptor type 3 (Homo sapiens) (UniProt P51677); test: Inhibition of CCR3 (unknown origin) at 10 uM relative to control
T3 sequence (whole entry): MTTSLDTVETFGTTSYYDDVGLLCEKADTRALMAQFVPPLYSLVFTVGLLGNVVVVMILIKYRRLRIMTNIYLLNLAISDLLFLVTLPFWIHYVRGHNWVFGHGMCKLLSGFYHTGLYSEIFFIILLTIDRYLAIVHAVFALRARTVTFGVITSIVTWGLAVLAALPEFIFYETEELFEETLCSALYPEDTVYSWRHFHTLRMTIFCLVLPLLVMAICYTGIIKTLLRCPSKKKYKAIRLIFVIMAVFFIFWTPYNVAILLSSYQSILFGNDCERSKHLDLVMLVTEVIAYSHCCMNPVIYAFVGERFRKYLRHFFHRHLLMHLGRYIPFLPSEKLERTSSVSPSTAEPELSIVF

[6] = target: C-C chemokine receptor type 5 (Homo sapiens) (UniProt P51681); test: Inhibition of CCR5 (unknown origin) at 10 uM relative to control
C-C chemokine receptor type 5 (Homo sapiens), sequence (P51681 whole entry, looked up): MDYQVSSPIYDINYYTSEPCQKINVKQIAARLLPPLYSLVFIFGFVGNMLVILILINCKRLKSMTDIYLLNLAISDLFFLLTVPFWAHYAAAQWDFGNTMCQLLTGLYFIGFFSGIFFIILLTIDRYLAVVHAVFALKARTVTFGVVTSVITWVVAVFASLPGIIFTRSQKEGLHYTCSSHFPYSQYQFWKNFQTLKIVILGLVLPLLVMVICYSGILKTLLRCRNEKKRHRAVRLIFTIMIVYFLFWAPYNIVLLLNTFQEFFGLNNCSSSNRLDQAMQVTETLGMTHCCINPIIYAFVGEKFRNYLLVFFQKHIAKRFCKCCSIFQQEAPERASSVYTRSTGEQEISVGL

[7] = target: C-X-C chemokine receptor type 4 (Homo sapiens, UniProt P61073)
C-X-C chemokine receptor type 4, sequence (P61073 whole entry): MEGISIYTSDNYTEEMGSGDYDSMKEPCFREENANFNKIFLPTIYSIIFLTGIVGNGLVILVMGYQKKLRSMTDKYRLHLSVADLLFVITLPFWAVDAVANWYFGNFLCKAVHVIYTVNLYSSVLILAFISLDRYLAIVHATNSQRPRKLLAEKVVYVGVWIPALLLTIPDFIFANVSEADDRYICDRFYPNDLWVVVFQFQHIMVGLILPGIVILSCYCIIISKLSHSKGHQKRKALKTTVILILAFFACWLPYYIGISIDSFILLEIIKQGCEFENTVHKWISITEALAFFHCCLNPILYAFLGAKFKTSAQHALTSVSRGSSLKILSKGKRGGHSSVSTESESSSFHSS

[8] = Half life in human liver microsomes at 1 uM incubated for 3 mins prior to NADPH addition by LC-MS/MS analysis; format: ADME
[9] = Elimination half life in jugular pre-cannulated Harlan Sprague-Dawley rat at 2 mg/kg, iv; format: ADME, organism-based; parameters: dose 2 mg/kg, route intravenous; settings: in vivo, read-out: beta t1/2 (converted)
[10] = target: T4, C-X-C chemokine receptor type 3 (Homo sapiens) (UniProt P49682); test: Inhibition of CXCR3 (unknown origin) at 10 uM relative to control
T4 sequence (whole entry): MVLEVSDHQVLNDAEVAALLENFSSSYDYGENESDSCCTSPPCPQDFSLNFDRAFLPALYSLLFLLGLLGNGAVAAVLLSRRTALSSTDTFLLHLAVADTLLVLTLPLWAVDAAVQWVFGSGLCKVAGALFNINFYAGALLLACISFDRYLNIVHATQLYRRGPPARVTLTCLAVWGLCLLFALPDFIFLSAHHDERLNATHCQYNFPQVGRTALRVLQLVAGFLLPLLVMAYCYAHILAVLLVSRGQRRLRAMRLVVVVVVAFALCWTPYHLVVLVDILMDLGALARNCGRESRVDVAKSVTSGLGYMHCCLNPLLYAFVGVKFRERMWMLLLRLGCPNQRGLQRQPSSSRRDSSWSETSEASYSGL

[11] = AUC (0 to infinity) in jugular pre-cannulated CRL Sprague-Dawley rat at 10 mg/kg, po; format: ADME, organism-based; parameters: dose 10 mg/kg, route oral, time infinity; settings: plasma
[12] = Cytotoxicity against human MAGI-CCR5 cells assessed as cell viability after 2 to 6 days by MTS assay; settings: MAGI-CCR5 cells
[13] = target: C-X-C chemokine receptor type 6 (Homo sapiens) (UniProt O00574); test: Inhibition of CXCR6 (unknown origin) at 10 uM relative to control
C-X-C chemokine receptor type 6 (Homo sapiens), sequence (O00574 whole entry, looked up): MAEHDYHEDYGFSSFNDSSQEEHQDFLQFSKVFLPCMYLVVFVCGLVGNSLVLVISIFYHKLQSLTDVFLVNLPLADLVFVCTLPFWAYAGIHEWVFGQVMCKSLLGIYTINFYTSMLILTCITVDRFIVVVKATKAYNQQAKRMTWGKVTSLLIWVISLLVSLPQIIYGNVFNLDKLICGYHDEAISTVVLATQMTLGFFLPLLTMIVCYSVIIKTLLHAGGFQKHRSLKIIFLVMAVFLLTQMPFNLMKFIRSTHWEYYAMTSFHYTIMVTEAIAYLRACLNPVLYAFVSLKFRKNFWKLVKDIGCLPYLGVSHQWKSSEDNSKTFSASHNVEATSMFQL

[14] = Aqueous solubility in PBS at 7.4 after 90 mins by nephelometric analysis; format: physicochemical; settings: pH 7.4
[15] = system: Mus musculus; test: Induction of WBC mobilization in sc dosed Harlan C57BL/6 mouse after 1 to 8 hrs by LC/MS/MS analysis; format: functional, organism-based
Procedure, shortened: (§1)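 Harlan mice were given a single subcutaneous dose at 5, 10 or 20 mg/kg. Blood was sampled at multiple time points over about 8 h, and each sample was used for both total circulating WBC count and plasma drug level. Counts and concentrations were plotted against time for each dose.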

[16] = system: Plasma; test: Plasma concentration in Harlan C57BL/6 mouse at 5 to 20 mg/kg, sc after 6 to 8 hrs by LC/MS/MS analysis; format: ADME, organism-based; parameters: route subcutaneous; settings: in vivo; procedure, shortened: as §1
[17] = Cytotoxicity against human PBMC assessed as cell viability by MTS assay; format: cell-based; settings: read-out: TC50 (the source's name)
[18] = Plasma concentration in Harlan C57BL/6 mouse at 5 mg/kg, sc after 1 hr by LC/MS/MS analysis; format: ADME, organism-based; parameters: dose 5 mg/kg, route subcutaneous; procedure, shortened: as §1

Structure (SMILES): NCCCCN(C[C@H]1Cc2ccccc2CN1)[C@H]1CCCc2cccnc21
- inhibition [1]: < 10%
- bioavailability [2]: 63%
- CLH [3]: 64 µL/min/mg
- inhibition [4]: < 10%
- inhibition [5]: < 10%
- inhibition [6]: < 10%
- IC90 [7]: 0.24 µM
- half-life at 1 µM [8]: > 1 h
- half-life [9]: 1.2 h
- inhibition [10]: < 10%
- AUC(0-inf) [11]: 328 ng·h/mL
- CC50 [12]: > 10 µM
- inhibition [13]: < 10%
- solubility kinetic at […] [14]: > 274 µM
- Activity [15]: Dose-dependent effect
- Cp [16]: 87 ng/mL
- CC50 [17]: 47 µM
- concentration at 1 h [18]: 725 ng/mL
